Test results reported in ChEMBL document CHEMBL4130356, “Design, synthesis and 2D QSAR study of novel pyridine and quinolone hydrazone derivatives as potential antimicrobial and antitubercular agents” (Eur J Med Chem, 2017).
Converted amounts (≈) assume the structure as drawn. The source made the active and inactive calls. No cut-off for these calls is given here.

Experiments:
Escherichia coli [1] = experiment: Antimicrobial activity against Escherichia coli RCMB 010052 after 24 hrs by serial dilution method; format: functional; details: RCMB 010052, 24 h
In short: (§1)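 Serial twofold dilution in microtiter plates starting from a 100 mmol stock in DMSO; final concentrations 125 down to 0.12 […]. Incubated at 37°C and read on a microplate reader after 24 h. Ciprofloxacin was the reference. Run in triplicate, with the average taken. MIC was the lowest concentration inhibiting growth.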

Escherichia coli [2] = experiment: Antimicrobial activity against Escherichia coli RCMB 010052 assessed as diameter of zone inhibition at 100 ug/ml after 24 hrs by agar well diffusion assay; format: functional; details: RCMB 010052, 24 h, read-out: DIZ
In short: (§2)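 Agar well diffusion on nutrient agar plates seeded with the bacterium, using 1 cm wells. Plates were held at 4°C for 1 h for diffusion, then incubated at 37°C. Inhibition zone diameters were measured at 24 h. Ciprofloxacin was the positive control. Run in triplicate, with the mean zone reported.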

Pseudomonas aeruginosa [3] = experiment: microbe, parasite or virus in culture; details: RCMB 010043, 24 h, read-out: DIZ
Pseudomonas aeruginosa [4] = experiment: microbe, parasite or virus in culture; details: RCMB 010043, 24 h
Aspergillus fumigatus [5] = experiment: Antimicrobial activity against Aspergillus fumigatus RCMB 02568 assessed as diameter of zone inhibition at 100 ug/ml after 48 hrs by agar well diffusion assay; format: functional; details: RCMB 02568, 48 h, read-out: DIZ
In short: (§3)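 Agar well diffusion on malt agar plates seeded with the fungus, using 1 cm wells. Plates were held at 4°C for 1 h for diffusion, then incubated at 28°C. Inhibition zone diameters were measured at 48 h. Amphotericin B was the positive control. Run in triplicate, with the mean zone reported.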

[6] = tested on: Mycobacterium tuberculosis; experiment: Antimycobacterial activity against Mycobacterium tuberculosis RCMB 010126 clinical isolate after 7 days by MABA; format: functional; details: Mycobacterium tuberculosis, RCMB 010126, 168 h
In short: (§4)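 Inoculum from fresh LJ culture resuspended in 7H9-S broth with casitone, glycerol and OADC, adjusted to McFarland No. 1 and diluted 1:20. Serial two-fold compound dilutions in 7H9-S; isoniazid reference. Incubated 7 days at 37°C in air, then Alamar blue added and incubated overnight. Percent inhibition = 1 − (test well/growth-control mean) × 100; MIC = lowest concentration preventing blue-to-pink change.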

Escherichia coli [7] = experiment: Potency index, ratio of ciprofloxacin MIC to test compound MIC for Escherichia coli RCMB 010052; format: functional
Pseudomonas aeruginosa [8] = details: RCMB 010043, 100 ug/ml
Streptococcus pneumoniae [9] = experiment: Antimicrobial activity against Streptococcus pneumoniae RCMB 010010 after 24 hrs by serial dilution method; format: functional; details: RCMB 010010, 24 h; in short: as §1
[10] = Selectivity index, ratio of IC50 for human WI38 cells to MIC for Mycobacterium tuberculosis RCMB 010126 clinical isolate; format: toxicity; details: read-out: Selectivity Index
In short: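 WI-38 human lung fibroblasts grown in DMEM with 10% FBS at 37°C and 5% CO2, seeded at 1×10^4 cells/well, and exposed to serial two-fold dilutions in triplicate. Viability read by crystal violet stain at 490 nm. IC50 taken from dose-response plots. Ratio uses this IC50 against the MABA MIC for M. tuberculosis.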

Staphylococcus aureus [11] = experiment: Antimicrobial activity against Staphylococcus aureus RCMB 010028 after 24 hrs by serial dilution method; format: functional; details: RCMB 010028, 24 h; in short: as §1
[12] = tested on: Mycobacterium tuberculosis; experiment: Antimycobacterial activity against Mycobacterium tuberculosis RCMB 010126 clinical isolate assessed as inhibition zone after 7 days by MABA; format: functional; in short: as §4
Pseudomonas aeruginosa [13] = details: RCMB 010043
Aspergillus fumigatus [14] = experiment: Antimicrobial activity against Aspergillus fumigatus RCMB 02568 after 48 hrs by serial dilution method; format: functional; details: RCMB 02568, 48 h
In short: as §1, with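 “28°C” for “37°C”, “48” for “24”, “Amphotericin B” for “Ciprofloxacin”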

Streptococcus pneumoniae [15] = experiment: Antimicrobial activity against Streptococcus pneumoniae RCMB 010010 assessed as diameter of zone inhibition at 100 ug/ml after 24 hrs by agar well diffusion assay; format: functional; details: RCMB 010010, 24 h, read-out: DIZ; in short: as §2
Candida albicans [16] = experiment: Antimicrobial activity against Candida albicans RCMB 05036 assessed as diameter of zone inhibition at 100 ug/ml after 48 hrs by agar well diffusion assay; format: functional; details: RCMB 05036, 48 h, read-out: DIZ; in short: as §3
Staphylococcus aureus [17] = experiment: Antimicrobial activity against Staphylococcus aureus RCMB 010028 assessed as diameter of zone inhibition at 100 ug/ml after 24 hrs by agar well diffusion assay; format: functional; details: RCMB 010028, 24 h, read-out: DIZ; in short: as §2
WI-38 = experiment: Cytotoxicity against human WI38 cells assessed as reduction in cell viability after 24 hrs by crystal violet staining-based colorimetric method; details: WI-38, 24 h
In short: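 WI-38 cells were grown in DMEM with 10% FBS at 37°C and 5% CO2, then seeded at 1×10^4 cells/well. Serial twofold dilutions were added, three wells per concentration. Viability was read by crystal violet stain, solubilised in 30% acetic acid, at 490 nm. Run in triplicate. IC50 was estimated from dose-response plots.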

Streptococcus pneumoniae [18] = experiment: Potency index, ratio of ampicillin MIC to test compound MIC for Streptococcus pneumoniae RCMB 010010; format: functional
Candida albicans [19] = experiment: Antimicrobial activity against Candida albicans RCMB 05036 after 48 hrs by serial dilution method; format: functional; details: RCMB 05036, 48 h
In short: as §1, with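 “28°C” for “37°C”, “48” for “24”, “Amphotericin B” for “Ciprofloxacin”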

Row | Structure (SMILES) | MIC (Escherichia coli [1]) [µg/mL] | zone of inhibition at 100 µg/mL (Escherichia coli [2]) [mm] | zone of inhibition at 100 µg/mL (Pseudomonas aeruginosa [3]) [mm] | MIC (Pseudomonas aeruginosa [4]) [µg/mL] | zone of inhibition at 100 µg/mL (Aspergillus fumigatus [5]) [mm] | MIC [6] [µg/mL] | Ratio (Escherichia coli [7]) | DIZ (Pseudomonas aeruginosa [8]) | MIC (Streptococcus pneumoniae [9]) [µg/mL] | selectivity ratio [10] | MIC (Staphylococcus aureus [11]) [µg/mL] | inhibition zone (IZ) [12] [mm] | MIC (Pseudomonas aeruginosa [13]) | MIC (Aspergillus fumigatus [14]) [µg/mL] | zone of inhibition at 100 µg/mL (Streptococcus pneumoniae [15]) [mm] | zone of inhibition at 100 µg/mL (Candida albicans [16]) [mm] | zone of inhibition at 100 µg/mL (Staphylococcus aureus [17]) [mm] | IC50 (WI-38) [µg/mL] | Ratio (Streptococcus pneumoniae [18]) | MIC (Candida albicans [19]) [µg/mL]
1 | O=C(O)c1cn(C2CC2)c2cc(N3CCNCC3)c(F)cc2c1=O [CIPROFLOXACIN] | 0.98 (≈ 2.96 µM) | 23.4 | 20.6 | 1.95 (≈ 5.89 µM) |  |  |  |  |  |  |  |  |  |  |  |  |  |  |  | 
2 | COc1cc(/C=N/NC(=O)c2ccc(-c3cccc(Cl)c3)nc2C)cc(OC)c1OC | 0.49 (≈ 1.11 µM) | 25.3 |  |  | 23.3 | 0.78 (≈ 1.77 µM) | 2 | inactive | 0.49 (≈ 1.11 µM) | 635 | 1.95 (≈ 4.43 µM) | 70.48 | inactive | 0.98 (≈ 2.23 µM) | 23.1 | 21.4 | 21.3 | 495 (≈ 1130 µM) | 2 | 0.49 (≈ 1.11 µM)
